How the values were obtained:
Rattus norvegicus [1] = experiment: In vivo antihistaminic activity using compound 48/80 induced lethality test in rat after 2 hr of oral administration.; format: functional
Procedure, shortened: (§1)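 Protection was survival for 4 h after challenge. ED50 with confidence limits was calculated by Finney from five rats per dose and at least three doses of a geometric series (0.0025–40 mg/kg). Estimated ED50 used at least two rats per dose.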

Rattus norvegicus [2] = experiment: In vivo antihistaminic activity using compound 48/80 induced lethality test after 1 hr of subcutaneous administration in rat; format: functional; conditions: sc; procedure, shortened: as §1
Cavia porcellus [3] = experiment: In vivo histamine induced lethality after 3 hours of iv administration in guinea pig; format: functional
Rattus norvegicus [4] = experiment: Inhibition of histamine skin reaction in rat after 2 hr of oral administration.; format: functional
Procedure, shortened: (§2)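 Test compound or solvent given orally to rats 2 h before four intradermal injections into clipped back: two of 50 μL histamine dihydrochloride (1 mg/mL in saline), two of 50 μL serotonin (2 μg/mL in saline). Then iv 0.5 mL of 0.5% trypan blue. Bluing of skin reactions scored 30 min later.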

Cavia porcellus [5] = experiment: In vivo histamine induced lethality after 8 hours of iv administration in guinea pig; format: functional
Rattus norvegicus [6] = experiment: Inhibition of mydriatic activity in rat after 2 hr of oral administration.; format: functional
Cavia porcellus [7] = experiment: In vivo histamine induced lethality after 24 hours of iv administration in guinea pig; format: functional
Rattus norvegicus [8] = experiment: Inhibition of serotonin skin reaction in rat after 2 hr of oral administration.; format: functional; procedure, shortened: as §2
Rattus norvegicus [9] = experiment: Inhibition of mydriatic activity in rat after 2 hr of oral administration; format: functional
Rattus norvegicus [10] = experiment: In vivo antihistaminic activity using compound 48/80 induced lethality test in rat 2 hr after oral administration; format: functional; procedure, shortened: as §1
Rattus norvegicus [11] = experiment: In vivo antihistaminic activity using compound 48/80 induced lethality test in rat after 2 hr of oral administration; C represents estimated ED50 values used whenever possible for comparison of relative potencies; format: functional, organism-based
Procedure, shortened: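 Protection = survival 4 h after challenge. ED50 (dose giving 50% survival) calculated with confidence limits by Finney, five animals per dose, at least three doses from geometric series 0.0025–40.0 mg/kg. Estimated ED50 values based on at least two animals per dose.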

Rattus norvegicus [12] = experiment: In vivo antihistaminic activity using compound 48/80 induced lethality test in rat after 2 hr of oral administration; format: functional; procedure, shortened: as §1
Cavia porcellus [13] = experiment: In vivo histamine induced lethality after 96 hours of iv administration in guinea pig; format: functional
Cavia porcellus [14] = experiment: In vivo histamine induced lethality after 48 hours of iv administration in guinea pig; format: functional
Procedure, shortened: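 Male albino guinea pigs (280–360 g) were dosed orally 3, 24, 48 or 96 h before an iv challenge with histamine dihydrochloride (1.25 mg/kg). Protection was survival at 1 h. Doses rose in 2-fold steps from 0.0025 mg/kg, with at least three doses and 4–6 animals per dose and time point. PD50 with confidence limits was computed by Finney.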

Rattus norvegicus [15] = experiment: Inhibition of mydriatic activity in rat after 2 hr of intraperitoneal administration.; format: functional; conditions: ip
Rattus norvegicus [16] = experiment: Inhibition of histamine skin reaction in rat after 2 hr of subcutaneous administration.; format: functional; conditions: sc
Rattus norvegicus [17] = experiment: Inhibition of serotonin skin reaction in rat after 2 hr of subcutaneous administration.; format: functional; conditions: sc
Rattus norvegicus [18] = experiment: Inhibition of histamine skin reaction in rat after 2 hr of oral administration; format: functional; procedure, shortened: as §2
Rattus norvegicus [19] = experiment: In vivo antihistaminic activity using compound 48/80 induced lethality test in rat after 2 hr of subcutaneous administration; format: functional; conditions: sc; procedure, shortened: as §1
Rattus norvegicus [20] = experiment: Inhibition of serotonin skin reaction in rat after 2 hr of oral administration; format: functional; procedure, shortened: as §2
Rattus norvegicus [21] = experiment: Inhibition of mydriatic activity in rat after 2 hr of intraperitoneal administration; format: functional; conditions: ip

`Fc1ccc(Cn2c(NC3CCN(CCc4ccccc4)CC3)nc3cc(F)ccc32)cc1` gave an ED50 (Rattus norvegicus [1]) of over 2.5 mg/kg and an ED50 (Rattus norvegicus [2]) of 1.25 mg/kg.
For `O=c1[nH]c2ccccc2n1CCCN1CCN(C(c2ccccc2)c2ccccc2)CC1` [OXATOMIDE], the ED50 (Cavia porcellus [3]) was 0.2 mg/kg, the ED50 (Rattus norvegicus [4]) was 9.36 mg/kg and the ED50 (Cavia porcellus [5]) was 1.25 mg/kg. It also gave an ED50 (Rattus norvegicus [6]) of over 160 mg/kg, an ED50 (Cavia porcellus [7]) of over 5 mg/kg and an ED50 (Rattus norvegicus [8]) of 32.6 mg/kg.
`COc1ccc(CN(CCN(C)C)c2ccccn2)cc1` [PYRILAMINE] was tested, and the ED50 (Rattus norvegicus [4]) was over 40 mg/kg, the ED50 (Rattus norvegicus [9]) was 56.5 mg/kg and the ED50 (Rattus norvegicus [8]) was over 40 mg/kg. It also gave an ED50 (Rattus norvegicus [10]) of 56.6 mg/kg.
`O=[N+]([O-])c1ccc(CCN2CCC(Nc3nc4ccccc4n3Cc3ccc(F)cc3)CC2)cc1` was tested, and the ED50 (Rattus norvegicus [2]) was over 2.5 mg/kg and the ED50 (Rattus norvegicus [11]) was “Estimated ED50 values used whenever possible”.
In the case of `Fc1ccc(Cn2c(NC3CCN(CCc4ccccc4)CC3)nc3ccc(F)cc32)cc1`, the ED50 (Rattus norvegicus [1]) is reported as 0.63 mg/kg and the ED50 (Rattus norvegicus [2]) is reported as 1.25 mg/kg.
Molecule `Br.OCCN1CCC(Nc2nc3ccccc3n2Cc2ccc(F)cc2)CC1` has an ED50 (Cavia porcellus [3]) of 0.04 mg/kg, an ED50 (Rattus norvegicus [12]) of 0.63 mg/kg and an ED50 (Cavia porcellus [13]) of 2.15 mg/kg. For the same molecule, the ED50 (Rattus norvegicus [2]) was 0.04 mg/kg, the ED50 (Cavia porcellus [14]) was 0.3 mg/kg and the ED50 (Rattus norvegicus [15]) was over 40 mg/kg. It also gave an ED50 (Cavia porcellus [5]) of 0.07 mg/kg, an ED50 (Cavia porcellus [7]) of 0.09 mg/kg and an ED50 (Rattus norvegicus [16]) of 0.08 mg/kg. The ED50 (Rattus norvegicus [17]) was over 0.63 mg/kg.
Work on `CN1CCC(=C2c3ccccc3CCc3cccnc32)CC1` [AZATADINE] yielded an ED50 (Cavia porcellus [3]) of 0.014 mg/kg, an ED50 (Rattus norvegicus [12]) of 0.48 mg/kg and an ED50 (Cavia porcellus [14]) of over 2.5 mg/kg. For the same molecule, the ED50 (Cavia porcellus [5]) was 0.06 mg/kg, the ED50 (Rattus norvegicus [18]) was 0.77 mg/kg and the ED50 (Rattus norvegicus [19]) was 0.049 mg/kg. The ED50 (Rattus norvegicus [6]) was 5.39 mg/kg and the ED50 (Rattus norvegicus [20]) was 18.8 mg/kg.
`COc1ccc(CCN2CCC(Nc3nc4ccccc4n3Cc3ccc(F)cc3)CC2)cc1` [ASTEMIZOLE] showed an ED50 (Cavia porcellus [3]) of 0.33 mg/kg, an ED50 (Rattus norvegicus [12]) of 0.11 mg/kg and an ED50 (Cavia porcellus [13]) of 0.19 mg/kg. For the same molecule, the ED50 (Rattus norvegicus [2]) was 0.11 mg/kg, the ED50 (Cavia porcellus [14]) was 0.04 mg/kg and the ED50 (Rattus norvegicus [21]) was over 40 mg/kg. For the same molecule, the ED50 (Cavia porcellus [5]) was 0.17 mg/kg, the ED50 (Rattus norvegicus [18]) was 0.13 mg/kg and the ED50 (Rattus norvegicus [6]) was over 160 mg/kg. It also gave an ED50 (Cavia porcellus [7]) of 0.07 mg/kg, an ED50 (Rattus norvegicus [16]) of 0.15 mg/kg and an ED50 (Rattus norvegicus [20]) of 14.2 mg/kg. It also gave an ED50 (Rattus norvegicus [17]) of over 2.5 mg/kg.
Work on `COc1ccc(CCN2CCC(Nc3nc4ccccc4n3Cc3ccc(F)cc3)CC2)cc1OC` yielded an ED50 (Rattus norvegicus [12]) of 0.16 mg/kg and an ED50 (Rattus norvegicus [2]) of 1.25 mg/kg.
`COc1ccc(CCN2CCC(Nc3nc4ccccc4n3Cc3ccc(F)cc3)CC2)c(OC)c1.Cl` gave an ED50 (Rattus norvegicus [12]) of 0.31 mg/kg and an ED50 (Rattus norvegicus [2]) of 0.31 mg/kg.
`O=C(OCc1ccccc1)Oc1ccc(CCN2CCC(Nc3nc4ccccc4n3Cc3ccc(F)cc3)CC2)cc1` showed an ED50 (Rattus norvegicus [12]) of 0.16 mg/kg and an ED50 (Rattus norvegicus [2]) of 0.31 mg/kg.
`O=C(OCCN1CCC(Nc2nc3ccccc3n2Cc2ccc(F)cc2)CC1)N1CCOCC1` gave an ED50 (Rattus norvegicus [12]) of 2.5 mg/kg and an ED50 (Rattus norvegicus [2]) of 0.31 mg/kg.
`CCOC(=O)COc1ccc(CCN2CCC(Nc3nc4ccccc4n3Cc3ccc(F)cc3)CC2)cc1` was tested, and the ED50 (Rattus norvegicus [12]) was over 2.5 mg/kg and the ED50 (Rattus norvegicus [2]) was 0.16 mg/kg.
In the case of `CC(c1ccccc1)N1CCC(Nc2nc3ccccc3n2Cc2ccc(F)cc2)CC1` (stereo not given), the ED50 (Rattus norvegicus [12]) is reported as 2.5 mg/kg and the ED50 (Rattus norvegicus [2]) is reported as 0.31 mg/kg.
In the case of `NC(=O)COc1ccc(CCN2CCC(Nc3nc4ccccc4n3Cc3ccc(F)cc3)CC2)cc1`, the ED50 (Rattus norvegicus [12]) is reported as 2.5 mg/kg and the ED50 (Rattus norvegicus [2]) is reported as 1.25 mg/kg.
`CN1CCC(Nc2nc3ccccc3n2Cc2ccc(F)cc2)CC1` was tested, and the ED50 (Rattus norvegicus [12]) was 2.5 mg/kg, the ED50 (Rattus norvegicus [2]) was 0.16 mg/kg and the ED50 (Rattus norvegicus [21]) was over 40 mg/kg. The ED50 (Rattus norvegicus [16]) was 0.04 mg/kg and the ED50 (Rattus norvegicus [17]) was at least 0.63 mg/kg.
`Cc1cc(CCN2CCC(Nc3nc4ccccc4n3Cc3ccc(F)cc3)CC2)ccc1O.Cl` gave an ED50 (Rattus norvegicus [12]) of 0.16 mg/kg and an ED50 (Rattus norvegicus [2]) of 0.08 mg/kg.
`Fc1ccc(Cn2c(NC3CCN(CCc4ccccn4)CC3)nc3ccccc32)cc1` showed an ED50 (Rattus norvegicus [12]) of 0.63 mg/kg and an ED50 (Rattus norvegicus [2]) of 0.16 mg/kg.
For `Cl.N#CCOc1ccc(CCN2CCC(Nc3nc4ccccc4n3Cc3ccc(F)cc3)CC2)cc1`, the ED50 (Rattus norvegicus [12]) was 0.08 mg/kg and the ED50 (Rattus norvegicus [2]) was 0.63 mg/kg.
Work on `Oc1nc2ccccc2n1CCCN1CCC(Nc2nc3ccccc3n2Cc2ccc(F)cc2)CC1` yielded an ED50 (Rattus norvegicus [12]) of 1.25 mg/kg and an ED50 (Rattus norvegicus [2]) of 0.31 mg/kg.
`O=C(Cc1ccccc1)Oc1ccc(CCN2CCC(Nc3nc4ccccc4n3Cc3ccc(F)cc3)CC2)cc1` gave an ED50 (Rattus norvegicus [12]) of 0.08 mg/kg and an ED50 (Rattus norvegicus [2]) of 0.31 mg/kg.
Work on `Fc1ccc(Cn2c(NC3CCN(CCCNc4ccccc4)CC3)nc3ccccc32)cc1` yielded an ED50 (Rattus norvegicus [12]) of 2.5 mg/kg and an ED50 (Rattus norvegicus [2]) of 0.63 mg/kg.
In the case of `Cl.O=C(COc1ccc(CCN2CCC(Nc3nc4ccccc4n3Cc3ccc(F)cc3)CC2)cc1)N1CCCCC1`, the ED50 (Rattus norvegicus [12]) is reported as 1.25 mg/kg and the ED50 (Rattus norvegicus [2]) is reported as 1.25 mg/kg.

— ChEMBL document CHEMBL1123124, “New antihistaminic N-heterocyclic 4-piperidinamines. 2. Synthesis and antihistaminic activity of 1-[(4-fluorophenyl)methyl]-N-(4-piperidinyl)-1H-benzimidazol-2-a mines” (1985)
